From PMC8248431 (The Febs Journal, 2021)

Legend:
[1] = tested on: Irpex lacteus F17 DyP; conditions: cited from earlier work
[2] = tested on: AncDyPD‐b1 D222A; assay: Steady-state kinetics of peroxidase activity, AncDyPD-b1 D222A variant; format: biochemical; conditions: for n (cooperativity constant): cooperativity model, 25 °C, H2O2 with ABTS as electron donor
In short: (§1)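 Purified untagged (SUMO-cleaved) mutant ancestral DyP, expressed in E. coli. H2O2 varied at 25 °C in 50 mM sodium citrate at the ABTS optimal pH 3.0. ABTS was held at its maximum-activity level below substrate inhibition: 10 µM for D222A, D222E and R390K-D222E, 25 µM for R390K, and 50 µM for R390A. Reactions were started with 50–500 nM enzyme, raised to 2.0 µM if activity was low.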

[3] = tested on: AncDyPD‐b1 R390K‐D222E; assay: Steady-state kinetics of peroxidase activity, AncDyPD-b1 R390K-D222E variant; format: biochemical; conditions: cooperativity model; 25 °C; H2O2 with ABTS as electron donor
In short: as §1

[4] = tested on: AncDyPD‐b1 R390K; assay: Steady-state kinetics of peroxidase activity, AncDyPD-b1 R390K variant; format: biochemical; conditions: cooperativity model; 25 °C; H2O2 with ABTS as electron donor
In short: as §1

[5] = tested on: AncDyPD‐b1 R390A; assay: Steady-state kinetics of peroxidase activity, AncDyPD-b1 R390A variant; format: biochemical; conditions: cooperativity model; 25 °C; H2O2 with ABTS as electron donor
In short: as §1

[6] = tested on: AncDyPD‐b1 D222E; assay: Steady-state kinetics of peroxidase activity, AncDyPD-b1 D222E variant; format: biochemical; conditions: cooperativity model; 25 °C; H2O2 with ABTS as electron donor
In short: as §1

[7] = tested on: FtrDyP; assay: Mn2+ oxidation by FtrDyP; format: biochemical, Funalia (Coriolopsis) trogii; conditions: Mn^2+ substrate
[8] = tested on: AncDyPD‐b1; assay: Sulfoxidation; format: biochemical; conditions: 17, 25, and 30 °C, 36 h, pH 3.5, 1.0 mM H2O2, 2.5 mM thioanisole

Structure (SMILES): CCn1c(=NN=c2sc3cc(S(=O)(=O)O)ccc3n2CC)sc2cc(S(=O)(=O)O)ccc21 [ABTS, 2,2'‐azino‐bis(3‐ethylbenzothiazoline‐6‐sulfonic acid)]
- Km [1]: 62 µM
- k cat [1]: 8356 s⁻¹
- fold decrease of KM versus WT ([2]; ABTS oxidation, D222A vs WT): 80 fold
- fold lower k cat than WT ([2]; ABTS oxidation, D222A vs WT): 150 fold

Structure (SMILES): OO [H2O2, hydrogen peroxide]
- n (cooperativity constant) [3]: 2.2
- n (cooperativity constant) [4]: 1.2
- n (cooperativity constant) [2]: 1
- n (cooperativity constant) [5]: 1
- n (cooperativity constant) [6]: 1.4

Structure (SMILES): O=S(=O)([O-])[O-].[Mn+2] [Mn^2+, MnSO4]
- efficiency of FtrDyP relative to AncDyPD‐b1 [7]: 500 times

Structure (SMILES): Nc1c(N=Nc2ccc(S(=O)(=O)CCOS(=O)(=O)[O-])cc2)c(S(=O)(=O)[O-])cc2cc(S(=O)(=O)[O-])c(N=Nc3ccc(S(=O)(=O)CCOS(=O)(=O)[O-])cc3)c(O)c12.[Na+].[Na+].[Na+].[Na+] [RB5, Reactive Black 5]
- n (cooperativity constant) [3]: 2.3
- n (cooperativity constant) [4]: 2.1
- n (cooperativity constant) [2]: 2.8
- n (cooperativity constant) [5]: 1
- n (cooperativity constant) [6]: 2.2

Structure (SMILES): Nc1c(S(=O)(=O)[O-])cc(Nc2cccc(S(=O)(=O)CCOS(=O)(=O)[O-])c2)c2c1C(=O)c1ccccc1C2=O.[Na+].[Na+] [RB19, Reactive Blue 19]
- Km [1]: 133 µM
- k cat [1]: 5345 s⁻¹

Structure (SMILES): CSc1ccccc1 [thioanisole]
- conversion (peroxygenase activity, sulfoxidation) [8]: no conversion
